Columns and labels:
Rattus norvegicus = experiment: The compound was tested for antidepressant activity by its ability to inhibit muricidal intraperitoneally; assay type: functional; details: ip
Procedure, shortened: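 Male Long-Evans rats (200–300 g), groups of five, given test drug ip as a methylcellulose suspension at an initial screening dose of 10 or 20 mg/kg. Mice were presented to the rats 30 min after dosing.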

Mus musculus = organism: Mus musculus; experiment: The compound was tested for antidepressant activity by its ability to reverse tetrabenazine induced ptosis in mice, perorally; assay type: functional; details: po
Procedure, shortened: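 Male albino CFI mice (18–22 g), groups of five, dosed po with test drug in methylcellulose suspension (initial screening dose 30 mg/kg). Tetrabenazine methanesulfonate 30 mg/kg was given ip 30 min later, and palpebral opening was scored after 30 min.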

`c1ccc2c(c1)Oc1cccnc1S2` gave an ED50 (Rattus norvegicus) of over 10 mg/kg and an ED50 (Mus musculus) of 8 mg/kg.
For `O=S1(=O)c2ccc(Br)cc2Oc2cccnc21`, the ED50 (Rattus norvegicus) was 7 mg/kg and the ED50 (Mus musculus) was 15 mg/kg.
In the case of `FC(F)(F)c1ccc2c(c1)Oc1cccnc1S2`, the ED50 (Rattus norvegicus) is reported as over 10 mg/kg and the ED50 (Mus musculus) is reported as 16 mg/kg.
In the case of `O=S1(=O)c2ccc(C(F)(F)F)cc2Oc2cccnc21`, the ED50 (Rattus norvegicus) is reported as 17 mg/kg and the ED50 (Mus musculus) is reported as 1 mg/kg.
`CN(C)CCCN1c2ccccc2CCc2ccccc21` [IMIPRAMINE] showed an ED50 (Rattus norvegicus) of 20 mg/kg and an ED50 (Mus musculus) of 2 mg/kg.
In the case of `O=[N+]([O-])c1ccc2c(c1)Oc1cccnc1S2`, the ED50 (Rattus norvegicus) is reported as 7 mg/kg and the ED50 (Mus musculus) is reported as over 30 mg/kg.
`Clc1ccc2c(c1)Oc1cccnc1S2` was tested, and the ED50 (Rattus norvegicus) was over 10 mg/kg and the ED50 (Mus musculus) was over 30 mg/kg.
Molecule `NS(=O)(=O)c1ccc2c(c1)Oc1cccnc1S2` has an ED50 (Rattus norvegicus) of 8 mg/kg and an ED50 (Mus musculus) of over 30 mg/kg.
In the case of `O=S1(=O)c2ccc(NO)cc2Oc2cccnc21`, the ED50 (Rattus norvegicus) is reported as over 10 mg/kg and the ED50 (Mus musculus) is reported as 2 mg/kg.
In the case of `O=S1(=O)c2ccc(Cl)cc2Oc2cccnc21`, the ED50 (Rattus norvegicus) is reported as over 10 mg/kg and the ED50 (Mus musculus) is reported as 18 mg/kg.
With `Brc1ccc2c(c1)Oc1cccnc1S2` the ED50 (Rattus norvegicus) was over 10 mg/kg and the ED50 (Mus musculus) was over 30 mg/kg.
`O=[N+]([O-])c1ccc2c(c1)Oc1cccnc1S2(=O)=O` showed an ED50 (Rattus norvegicus) of 12 mg/kg and an ED50 (Mus musculus) of 10 mg/kg.
`O=S1(=O)c2ccccc2Oc2cccnc21` was tested, and the ED50 (Rattus norvegicus) was over 10 mg/kg and the ED50 (Mus musculus) was 12 mg/kg.
Molecule `COc1ccc2c(c1)Oc1cccnc1S2(=O)=O` has an ED50 (Rattus norvegicus) of over 10 mg/kg and an ED50 (Mus musculus) of over 30 mg/kg.
For `COc1ccc2c(c1)Oc1cccnc1S2`, the ED50 (Rattus norvegicus) was over 10 mg/kg and the ED50 (Mus musculus) was over 30 mg/kg.

Reference: ChEMBL document CHEMBL1121414, “Central nervous system activity of 7-substituted 1-azaphenoxathiin analogues and their oxidation products” (1980)
